The nature of data set [1]: Oral bioavailability in Sprague-Dawley rat at 20 mg/kg. To be noted: in vivo. It is filed as ADME, organism-based.
Data set [2] in a line: Elimination half life in Sprague-Dawley rat at 5 mg/kg, iv. The class given is ADME, organism-based. More on the design: dose 5 mg/kg, route intravenous. Particulars: in vivo, read-out: beta t1/2 (converted). A digest of the protocol: (§1)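 Male Sprague-Dawley rats (n = 3), single 5 mg/kg iv dose as solution in PEG300/DMSO 50:50; plasma sampled 0.083–24 h, LC-MS bioanalysis; noncompartmental analysis, means.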

The nature of data set [3]: Clearance in Sprague-Dawley rat at 5 mg/kg, iv. The class given is ADME, organism-based. More on the design: dose 5 mg/kg, route intravenous. Particulars: in vivo. In short, it runs like this:
as §1

Data set [4] is described as follows: AUC (0 to infinity) in Sprague-Dawley rat at 5 mg/kg, iv. Set-up: time infinity, dose 5 mg/kg, route intravenous. It is filed as ADME, organism-based. Particulars: plasma.
The nature of data set [5]: Tmax in Sprague-Dawley rat at 20 mg/kg, po. It is filed as ADME, organism-based. More on the design: dose 20 mg/kg, route oral. Particulars: in vivo.
Data set [6] in a line: AUC (0 to infinity) in Sprague-Dawley rat at 20 mg/kg, po. Set-up: time infinity, dose 20 mg/kg, route oral. Particulars: plasma. It is filed as ADME, organism-based.
Data set [7] can be described thus: Protein binding in human plasma at 10 uM incubated for 8 hrs at 37 degC by equilibrium dialysis method. The class given is ADME, cell-free. Particulars: read-out: PPB (converted). A digest of the protocol:
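Equilibrium dialysis: 10 μM compound in 1% DMSO in human plasma vs 0.05 M phosphate buffer pH 7.5 across 12–14 K cutoff membrane, at least 8 h at 37 °C; HPLC-photodiode detection at 230 nm; duplicate means.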
For orientation: Equilibrium dialysis compares concentrations on both sides of a semipermeable membrane.

Data set [8] is described as follows: Solubility in simulated intestinal fluid at pH 7.6 by HPLC method. The class given is physicochemical. A digest of the protocol: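 Simulated intestinal fluid medium; each analogue 200 μM final in 2% DMSO, shaken 24 h at room temperature, then HPLC with photodiode array read at 230 nm; duplicate, means given.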
The next data set concerns Vero. Put plainly: Cytotoxicity against african green monkey Vero cells. It is filed as cell-based, Chlorocebus sabaeus. To be noted: Chlorocebus sabaeus, Vero; read-out: IC50.
Data set [9] relates to Mycobacterium tuberculosis. Kind of data set: Antitubercular activity against non-replicating Mycobacterium tuberculosis H37Rv incubated for 10 days by LORA method. It is filed as functional. Particulars: 240 h. A digest of the protocol:
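H37Rv carrying pFCA-luxAB was adapted to low oxygen by gradual self-depletion in a sealed, slowly stirred flask. It was then exposed to compounds for 10 days under anaerobic conditions. Cultures recovered for 28 h in ambient oxygen before n-decanal substrate was added and luminescence read. MIC was the lowest concentration giving a 90% reduction in luminescence versus untreated controls.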

Data set [10] can be described thus: Efflux ratio in human Caco2 cells incubated for 1 hr at 37 degC by HPLC-MS/MS method. The class given is ADME, cell-based. To be noted: Caco-2. Background: Caco-2 cells form a polarised layer with tight junctions and transporters.
Data set [11] relates to Salmonella typhimurium. Put plainly: Toxicity in Salmonella typhimurium TA100 assessed as compound level per well causing cytotoxicity at 0.25 to 240 ug/well in absence of rat liver S9 fraction. The class given is organism-based. To be noted: salmonella enterica subsp. enterica serovar typhimurium. In short, it runs like this: (§2)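 MicroAmes: strains preincubated with or without Aroclor-induced rat liver S9, duplicate wells, six concentrations 0.25–250 μg equivalents/well; DMSO vehicle, 4-nitroquinoline-N-oxide (−S9) and 2-aminoanthracene (+S9) positive controls; revertant colonies counted; cytotoxicity noted as reduced revertants or background lawn; precipitation recorded.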

For data set [12], the system named is Salmonella typhimurium. Put plainly: Mutagenicity in Salmonella typhimurium TA100 assessed as mean revertant colonies at 0.25 to 240 ug/well in absence of rat liver S9 fraction. It is filed as toxicity, organism-based. Particulars: salmonella enterica subsp. enterica serovar typhimurium. A digest of the protocol:
as §2

Data set [13] has as its system Salmonella typhimurium. Kind of data set: Mutagenicity in Salmonella typhimurium TA98 assessed as mean revertant colonies at 0.25 to 240 ug/well in absence of rat liver S9 fraction. The class given is toxicity, organism-based. Particulars: salmonella enterica subsp. enterica serovar typhimurium. In short, it runs like this:
as §2

One may read the bioavailability as the share of a dose that reaches the circulation, judged against a reference dose that is usually intravenous. One may read the clearance as the volume of plasma or blood freed of the substance per unit of time. The term AUC(0-inf) denotes the area under the concentration-time curve extrapolated to infinity. Usually Tmax stands for the time at which the peak concentration occurs. For orientation: solubility means the concentration that dissolves in the medium under given conditions. What is called IC50 is the concentration that gives 50% inhibition. One may read the MIC90 as the lowest concentration that inhibits either 90% of growth or 90% of the strains tested, depending on the study. One may read the efflux ratio as the permeability from basolateral to apical divided by that in the opposite direction, in the common usage.

Structures are written as SMILES. Values after ≈ are worked out from the molar mass of the structure shown. Some results are limits rather than exact numbers.

`O=C1C2=Nc3ccccc3CN2c2ccc(Cl)cc21` returned a bioavailability in [1] of 8%. In addition, the half-life in data set [2] is 1.42 h. The same molecule gave a clearance in data set [3] of 92.8 mL/min/kg. The AUC(0-inf) in data set [4] is 930 ng·h/mL; in data set [6], 300 ng·h/mL. Further, in data set [5], the Tmax came out at 2 h. Further, the fraction unbound at 8 h, 10 µM in data set [7] is 0.013. For the same molecule, the solubility in data set [8] was 19.3 µM (≈ 5.19 µg/mL). In the data set with Vero, the IC50 turned out to be 40 µg/mL (≈ 149 µM). The MIC90 in [9] is 24 µg/mL (≈ 89.3 µM). Besides, the efflux ratio at 1 h in [10] is more than 1. Moreover, the values for the Activity entry with Salmonella typhimurium [11], with Salmonella typhimurium [12] and in the data set on Salmonella typhimurium [13] were “>= 2.5 ug”, “Non-toxic” and “Non-toxic”, respectively.

The record behind these values is ChEMBL document CHEMBL2346548, “Design, synthesis, and structure-activity relationship studies of tryptanthrins as antitubercular agents” (J Nat Prod, 2013).
